Experimental data of several laboratories.
Lines come from different studies, so protocols differ.
Target: Myosin light chain kinase family member 4 (MYLK4, Homo sapiens, UniProt Q86YV6)
Residues used in one study (Q86YV6 1-388): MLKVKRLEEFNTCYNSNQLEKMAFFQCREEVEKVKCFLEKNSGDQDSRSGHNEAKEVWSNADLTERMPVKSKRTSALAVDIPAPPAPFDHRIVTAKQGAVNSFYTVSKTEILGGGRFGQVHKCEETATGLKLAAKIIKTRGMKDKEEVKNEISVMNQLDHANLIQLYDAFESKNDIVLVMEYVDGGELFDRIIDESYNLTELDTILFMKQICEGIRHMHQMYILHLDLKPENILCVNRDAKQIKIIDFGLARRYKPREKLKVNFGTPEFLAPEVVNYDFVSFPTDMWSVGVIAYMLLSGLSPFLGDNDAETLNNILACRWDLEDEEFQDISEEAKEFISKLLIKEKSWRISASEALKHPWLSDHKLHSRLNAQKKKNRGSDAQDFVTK

SMILES | effect on | technique | tested at | remaining binding [%]
CN(C)c1nccc(-c2cnn3ncccc23)n1 | binding | – | 1 µM | 88
O=C(NCCCN1CCOCC1)c1ccc(Nc2nccc(-c3cc4ccccc4s3)n2)cc1 | binding | competition with immobilised ligand | 1 µM | 0.1
Cc1nc(Cc2cccc(C(F)(F)F)c2)sc1-c1ccc(C(N)=O)nc1 | cell-free assay | competition with immobilised ligand | 1 µM | 91
CNC(=O)[C@@H]1CC[C@@H](n2c(-c3ccc4cnccc4c3)nc3ccc(C(=O)NCc4cccc(C(N)=O)c4)cc32)C1 | binding | competition with immobilised ligand | 1 µM | 100
c1cnn2ncc(-c3ccnc(N4CCC45COC5)n3)c2c1 | binding | – | 1 µM | 78
C[C@@H](c1ccc(-n2cnc3c(N)ncnc32)cc1)N1CCc2nn(C)c(Cc3ccccc3)c2C1=O | binding | competition with immobilised ligand | 0.1 µM | 100
O=C(NCC1CCOCC1)c1n[nH]cc1NC(=O)c1c(F)cccc1F | binding | competition with immobilised ligand | 1 µM | 100
c1cncc(-c2cccc(Nc3nccc(NC4CCCCC4)n3)c2)c1 | binding | competition with immobilised ligand | 10 µM | 51
COc1ccnn2ncc(-c3ccnc(N(C)C)n3)c12 | binding | – | 1 µM | 100
O=C(c1ccc(Nc2ncc(Cl)c(-c3ccc(Cl)s3)n2)cc1)N1CCC(N2CCCC2)CC1 | binding | competition with immobilised ligand | 1 µM | 0
O=S(=O)(NC1CCC(c2cc(F)ccc2F)(S(=O)(=O)c2ccc(Cl)cc2)CC1)C(F)(F)F (stereo not shown) | cell-free assay | competition with immobilised ligand | 1 µM | 100
COc1cnc(Nc2cccc(S(N)(=O)=O)c2)nc1N1CCN(c2ccccc2)CC1 | binding | competition with immobilised ligand | 1 µM | 100
O=C(c1ccc(Nc2nccc(-c3cc4ccccc4s3)n2)cc1)N1CCC(N2CCCC2)CC1 | binding | competition with immobilised ligand | 1 µM | 0.1
CNC(=O)Nc1ccc2c(c1)CC[C@@]21OC(=O)N(CC(=O)N(Cc2ccc(F)cc2)[C@@H](C)C(F)(F)F)C1=O | cell-free assay | competition with immobilised ligand | 1 µM | 70
N[C@@H]1CCN(c2nccc(-c3cnn4ncccc34)n2)C1 | binding | – | 1 µM | 100
COc1cccc(CNC(=O)c2nc3scc(COCc4ccc(C(=O)O)cc4)c3c(=O)[nH]2)c1 | cell-free assay | competition with immobilised ligand | 1 µM | 100
CN(C)c1ncc(F)c(-c2cnn3ncccc23)n1 | binding | – | 1 µM | 100
Nc1cnc(N2CCc3cc(S(=O)(=O)Nc4c(F)cc(Cl)cc4F)cc(N4CCCC4=O)c32)nc1 | cell-free assay | competition with immobilised ligand | 1 µM | 100
CCN1CCN(Cc2ccc(C(=O)Nc3ccc(C)c(Oc4ccc5c(c4)CC(=O)N5)c3)cc2C(F)(F)F)CC1 | binding | competition with immobilised ligand | 1 µM | 84
